Assay outcomes: PubChem, several laboratories
Beta apoptosis – blocks beta cell apoptosis. 0.8% of 300,000 active. INS-1E cytokine-induced death, ATP luminescence, 48 h; percent of positive-control rescue, neutral wells zero. AID 435005. protection from apoptosis, % (test concentration not listed);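 active means Every replicate reaches about 75%, or at least half do and their mean reaches it too, limit read from the data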;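 further: higher means more ATP so stronger rescue from cytokine killing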
PREPL inhibitor – human PREPL enzyme inhibition; Q4J6C6; recombinant PREPL, fluorescence polarization activity-based probe; inhibition, % at 5.96 µM; 0.68% of 320,000 active; AID 2751; in the data active means inhibition above about 43%
Target sequence (Q4J6C6 whole entry, looked up): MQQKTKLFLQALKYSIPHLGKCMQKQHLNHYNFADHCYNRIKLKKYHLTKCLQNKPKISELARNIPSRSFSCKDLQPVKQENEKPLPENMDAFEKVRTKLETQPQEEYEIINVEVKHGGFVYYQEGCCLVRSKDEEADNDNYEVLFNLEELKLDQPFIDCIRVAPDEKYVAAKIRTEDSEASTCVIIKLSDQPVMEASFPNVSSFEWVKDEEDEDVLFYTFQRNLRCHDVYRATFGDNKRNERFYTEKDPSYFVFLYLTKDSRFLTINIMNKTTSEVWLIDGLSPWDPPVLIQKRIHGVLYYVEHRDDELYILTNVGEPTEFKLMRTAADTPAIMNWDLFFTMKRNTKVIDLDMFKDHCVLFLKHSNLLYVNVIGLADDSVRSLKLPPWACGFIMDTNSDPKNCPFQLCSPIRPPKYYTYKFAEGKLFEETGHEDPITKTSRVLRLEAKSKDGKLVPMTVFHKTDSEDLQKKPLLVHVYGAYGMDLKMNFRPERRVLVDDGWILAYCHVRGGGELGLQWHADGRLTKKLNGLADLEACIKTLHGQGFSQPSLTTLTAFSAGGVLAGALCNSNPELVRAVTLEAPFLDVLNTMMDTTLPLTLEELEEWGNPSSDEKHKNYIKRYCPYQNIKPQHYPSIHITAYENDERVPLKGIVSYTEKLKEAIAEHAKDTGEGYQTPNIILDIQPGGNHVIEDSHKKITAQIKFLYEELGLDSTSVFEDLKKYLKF
CSC inhib – cancer stem cell inhibition. AID 2717. cancer stem cell-like cells viability, luminescence. inhibition, % at 7.5 µM. 1.1% of 300,000 active; in the data active means inhibition above about 75%; tested in HMLE shEcad cells
CHOP inh – blocks CHOP induction under ER stress | CHO-K1 CHOP-promoter luciferase, tunicamycin-induced, 15-18 h | inhibition, % at 10 µM | 3.8% of 220,000 active | AID 2732;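 active means compounds that reduced the stress-induced luciferase reporter signal by more than about 70% of percent inhibition, limit read from the data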
T cruzi repl – blocks replication of Trypanosoma cruzi; AID 1885; inhibition, % (test concentration not listed); 1.4% of 300,000 active; T. cruzi beta-gal in NIH3T3, luminescence, 90 h;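 active means mean inhibition across valid replicates above about 55%, limit read from the data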;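 further: signal also drops with host cell toxicity which is not excluded here; higher percent means less beta-gal luminescence so fewer parasites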
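Test system: β-gal T. cruzi (Tulahuen C4) inside NIH/3T3 cells / Quantity: 5,000 cells/well / Measured by: luminescence from GalScreen with 0.05% NP40, read after 60 min / Medium: DMEM plus 2% FBS / Measure: parasite load inhibition, % / Reagent: Tulahuen C4 trypomastigotes, 5000/well / Schedule: co-culture of at least 90 h after 3 h attachment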
GRIN3A LBD mod – modulators (binders) of human NR3A ligand-binding domain; NR3A LBD differential scanning fluorimetry, Tm shift; 0% = protein alone, 100% = glycine-bound protein; Tm shift relative to glycine control, % at 25 µM; 2.5% of 340,000 active; AID 1259313;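 active means melting temperature shift of at least 10% of the positive control shift, at one fixed dose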
Numbers stand for hits; 0 = inactive; - = no result shown. Compounds with a hit are over-represented: about 6.7% of the library has one in this group of screens.

SMILES | Beta apoptosis | PREPL inhibitor | CSC inhib | CHOP inh | T cruzi repl | GRIN3A LBD mod
CC(C)N1C(=O)/C(=C/c2nc3ccccc3c(=O)n2-c2ccccc2)c2ccccc21 | 0 | 0 | 0 | 0 | 77.3 | 0
CCN(CC)CCCN(C(=O)c1ccco1)c1nc(-c2ccc(C)cc2)cs1 | 0 | 0 | 0 | 0 | 0 | 0
CC(/C=N/NC(=O)c1ccc(Br)cc1)=C\c1ccccc1 | 0 | 0 | 0 | 0 | 0 | 23
CCc1cccc(NC(=O)CNC(=O)N2CC(=O)Nc3ccccc32)c1 | 0 | 0 | 0 | - | 0 | 0
COC(=O)N/N=C/c1cc(N=Nc2ccccc2Cl)ccc1O | 0 | 0 | - | 0 | 0 | 0
COc1ccc(-c2nsc3c(N4CCCCC4)ncnc23)cc1 | 0 | 0 | 0 | 82 | 0 | 0
Cc1ccc(S(=O)(=O)N/N=C/c2ccc(OS(=O)(=O)c3ccc(C)c([N+](=O)[O-])c3)cc2)cc1 | 0 | 0 | 0 | 80 | - | 0
C/C(=N/NC(=O)c1ccc(-c2ccccc2)cc1)c1cc(O)cc(O)c1 | 0 | - | 96 | - | - | 0
CN=c1scc(-c2ccc([N+](=O)[O-])cc2)n1/N=C/c1ccco1 | 0 | 0 | 0 | 0 | 0 | 0
COc1ccc(OC)c2[nH]c(C(=O)N/N=C/c3ccccc3O)cc12 | 96 | 0 | 0 | - | 0 | 18
O=C(CCc1nc2ccccc2c(=O)[nH]1)N1CCN(C/C=C/c2ccccc2)CC1 | 0 | 0 | 0 | 0 | 82 | 0
CCOC(=O)c1cc(C)nc(Sc2ccc(C)cc2)c1C#N | - | 0 | 0 | 0 | 0 | 0
Cc1ccc(C(=O)NCc2ccco2)c(C)c1 | 0 | - | 0 | - | 0 | 0
Cn1c(SCC(=O)Nc2ccc3c(c2)oc2ccccc23)nnc1-c1ccccc1 | 0 | 0 | 0 | 88 | 0 | 0
Cc1c(C(=O)Nc2ccccc2)cn2c(nc3ccccc32)c1C#N | 0 | 0 | 0 | 0 | 0 | 0
NC(=O)[C@H]1CC2(CC(c3cccc(NC(=O)COc4ccc(Cl)cc4)c3)=NO2)CN1C(=O)c1ccc(Cl)cc1 (some centres undefined) | 0 | 0 | 0 | 95 | 0 | 0
COc1ccc(-c2cc3cc(OC)c(OC)cc3cn2)cc1OC | 0 | 0 | 0 | - | 0 | 0
Cc1ccc(C)c(Nc2c([N+](=O)[O-])c(=O)oc3ccccc23)c1 | 0 | 0 | 0 | 0 | 0 | 0
CCCCCC(=O)Nc1cccc(C2=NOC3(C2)C[C@H](C(N)=O)N(C(=O)[C@H]2CCC(=O)N2)C3)c1 (some centres undefined) | 0 | 0 | 0 | 0 | 0 | 12
FC(F)(F)c1ccccc1NC(=S)N/N=C1\CC2CC=CC12 (centres undefined) | - | - | - | 0 | - | 0
O=c1ccc(C(F)(F)F)cn1Cc1cc(=O)n2ccsc2n1 | 0 | 0 | 0 | 0 | 0 | 0
COc1ccc(C2c3sc(=O)[nH]c3SC3C4CCC(C4)C23)cc1 (centres undefined) | 0 | 0 | 0 | 88 | 0 | 0
COc1ccc(C(=O)COC(=O)C2CCN(c3ccc(C(F)(F)F)cn3)CC2)c(OC)c1 | - | - | - | - | - | 0
CCOC(=O)c1c(NC(=O)N/N=C/c2ccc(O)c(OC)c2)sc(C(C)=O)c1C | 0 | 0 | 0 | 0 | 0 | -
CCOc1ccc(S(=O)(=O)n2cc(-c3ccccc3)c(N)n2)cc1 | 0 | 0 | 0 | 0 | 0 | 0
SMILES | Beta apoptosis | PREPL inhibitor | CSC inhib | CHOP inh | T cruzi repl | GRIN3A LBD mod
CCOC(=O)c1sc(NC(=O)c2cccc(S(=O)(=O)N(CC)CC)c2)cc1C | 0 | 0 | 0 | 0 | 0 | 0
Cc1ccc(C)c(-n2nnnc2SCC(=O)c2ccc3c(c2)NC(=O)CO3)c1 | 0 | 0 | 0 | 81 | 0 | 0
COc1ccc(CCNC(=O)CN2CCN(c3cccc(C(F)(F)F)c3)CC2)cc1 | 0 | 0 | 0 | 86 | 0 | 0
COc1ccc(C2CC(c3ccccc3)n3nnnc3N2)cc1 (centres undefined) | 0 | 0 | 0 | 0 | 0 | 411
CC(=NCCc1c(C)[nH]c2ccc(OCc3ccccc3)cc12)C1=C(O)CC(c2ccccc2)CC1=O (centres undefined) | 0 | 0 | 0 | 0 | 58 | 0
O=C(CCl)NC(=O)NC12CC3CC(CC(C3)C1)C2 | 0 | 0 | 0 | 103 | 0 | 0
CCC(C)NC(=O)CSc1nnc(-c2cc(-c3cccs3)nc3ccccc23)o1 (centres undefined) | 0 | 0 | 0 | 0 | 0 | 0
CC(C)(C)OC(=O)C[C@H]1C/C=C\C[C@H](CC(=O)NCCO)C(=O)N[C@@H](c2ccccc2)COC1=O | 0 | 0 | 0 | - | - | 0
CCN(Cc1ccccc1)c1ccc(/C=N/NS(=O)(=O)c2ccc(C)c([N+](=O)[O-])c2)cc1 | 0 | 0 | 0 | 0 | 0 | 18
